Data taken from ChEMBL document CHEMBL4350956, “Paired Utility of Aza-Amino Acyl Proline and Indolizidinone Amino Acid Residues for Peptide Mimicry: Conception of Prostaglandin F2α Receptor Allosteric Modulators That Delay Preterm Birth” (J Med Chem, 2019).
Calls of active or inactive are those of the source. No cut-off for these calls is given here. Non-standard residues stand in square brackets, D forms with d. Residues, ends and D or L forms follow the SMILES beside them. *: point of attachment. Pro(trans-4-F) = O=C(O)[C@@H]1C[C@@H](F)CN1; Pro(cis-4-F) = O=C(O)[C@@H]1C[C@H](F)CN1; Pro(4R-NH2) = N[C@H]1CN[C@H](C(=O)O)C1; 3Pal = N[C@@H](Cc1cccnc1)C(=O)O; β3hF = N[C@H](CC(=O)O)Cc1ccccc1; PhAc = O=C(Cc1ccccc1)*; azaGly = NNC(=O)O

Tests used:
[1] = target: Prostaglandin F2-alpha receptor (Mus musculus) (UniProt P43117); assay: Allosteric modulator activity at prostaglandin F2alpha receptor in CD-1 mouse myometrial strips assessed as inhibition of PGF2alpha- induced contraction at 10 uM pre-incubated for 20 mins followed by PGF2alpha challenge
Method in brief: (§1)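 Myometrial strips; baseline taken as mean tension of spontaneous contractions at start. Pretreated 20 min with modulator, then PGF2α challenge. Tension rise computed as […], X = PGF2α-induced change in mean tension (g), Y = initial reference response (g). % inhibition = (A-B)/A, A without and B with pretreatment. 5 experiments per group; means ± SEM.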

[2] = target: Prostaglandin F2-alpha receptor (Mus musculus) (UniProt P43117); assay: Allosteric modulator activity at prostaglandin F2alpha receptor in CD-1 mouse myometrial strips assessed as inhibition of PGF2alpha- induced contraction at 1 uM pre-incubated for 20 mins followed by PGF2alpha challenge; method in brief: as §1
Mus musculus [3] = organism: Mus musculus; assay: Inhibition of spontaneous myometrial contraction in CD-1 mouse assessed as decrease in mean tension at 10 uM; type: functional, tissue-based; conditions: Myometrium
Mus musculus [4] = assay: (§2) Suppression of PGF2alpha-induced premature delivery in Timed-pregnant CD-1 mouse assessed as inhibition of PGFalpha-induced myometrial contraction by measuring time of delay in labor at 10 mg administered subcutaneously followed by 0.1 mg, ip bolus injection on day 16 prior to PGF2alpha challenge (reference value: 2 hrs); type: functional
Mus musculus [5] = assay: as §2, with “LPS-induced” for “PGF2alpha-induced”, “LPS-induced” for “PGFalpha-induced”, “20” for “10”, “LPS” for “PGF2alpha”, “12” for “2”; type: functional
Method in brief: (§3)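 Pregnant mice given LPS (E. coli endotoxin) intraperitoneally on gestational day 16. Test agent 20 mg/kg/day, started on day 16, before LPS; controls received saline. Delivery scored as percentage of animals delivered at 12, 15–24, 24–48 and 72 h after LPS. Average delivery time after LPS also recorded. 5–6 animals per treated group; n=10 for saline controls.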

Mus musculus [6] = assay: Suppression of LPS-induced premature delivery in Timed-pregnant CD-1 mouse assessed as inhibition of LPS-induced myometrial contraction by measuring percentage of animals delivering at 20 mg administered subcutaneously followed by 0.1 mg, ip bolus injection on day 16 prior to LPS challenge and measured on day 17; type: functional; set-up: scale not given: the % may be the effect or the level left; method in brief: as §3
Mus musculus [7] = assay: Suppression of LPS-induced premature delivery in Timed-pregnant CD-1 mouse assessed as inhibition of LPS-induced myometrial contraction at 20 mg administered subcutaneously followed by 0.1 mg, ip bolus injection on day 16 prior to LPS challenge and measured up to day 19; type: functional, organism-based; method in brief: as §3
[8] = Solubility of the compound; type: physicochemical

Chain of Prostaglandin F2-alpha receptor (Mus musculus) (P43117 whole entry): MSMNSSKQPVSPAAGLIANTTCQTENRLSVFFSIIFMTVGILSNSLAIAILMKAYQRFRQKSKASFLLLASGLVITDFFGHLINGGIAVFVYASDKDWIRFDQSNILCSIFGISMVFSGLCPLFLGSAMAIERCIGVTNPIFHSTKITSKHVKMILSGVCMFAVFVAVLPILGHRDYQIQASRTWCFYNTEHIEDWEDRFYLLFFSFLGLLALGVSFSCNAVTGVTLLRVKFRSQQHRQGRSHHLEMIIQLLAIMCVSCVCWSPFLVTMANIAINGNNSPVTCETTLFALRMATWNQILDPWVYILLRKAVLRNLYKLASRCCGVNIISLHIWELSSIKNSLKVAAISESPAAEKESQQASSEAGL

SMILES	inhibition [1]	inhibition [2]	further results
O=C(O)C[C@H](Cc1ccccc1)NC(=O)[C@H](Cc1cccnc1)NC(=O)[C@@H]1CCC2=C(c3ccc(OC(F)(F)F)cc3)C[C@H](NC(=O)Cc3ccccc3)C(=O)N21	inactive	inactive	inhibition (Mus musculus [3]): Active
O=C(O)C[C@H](Cc1ccccc1)NC(=O)[C@H](Cc1cccnc1)NC(=O)[C@@H]1CCCN1C(=O)N(Cc1cn(-c2ccccc2)nn1)NC(=O)Cc1ccccc1	inactive	inactive	
O=C(O)C[C@H](Cc1ccccc1)NC(=O)[C@H](Cc1cccnc1)NC(=O)[C@@H]1CCCN1C(=O)N(Cc1ccc([N+](=O)[O-])cc1)NC(=O)Cc1ccccc1	inactive	inactive	
O=C(O)C[C@H](Cc1ccccc1)NC(=O)[C@H](Cc1cccnc1)NC(=O)[C@@H]1CCC2=C(c3ccccc3)C[C@H](NC(=O)Cc3ccccc3)C(=O)N21	Active	Active	
N[C@@H]1C[C@@H](C(=O)N[C@@H](Cc2cccnc2)C(=O)N[C@H](CC(=O)O)Cc2ccccc2)N(C(=O)NNC(=O)Cc2ccccc2)C1 (PhAc-[azaGly][Pro(4R-NH2)][3Pal][β3hF]-OH)	Active	Active	
O=C(O)C[C@H](Cc1ccccc1)NC(=O)[C@H](Cc1cccnc1)NC(=O)[C@@H]1C[C@H](F)CN1C(=O)NNC(=O)Cc1ccccc1 (PhAc-[azaGly][Pro(cis-4-F)][3Pal][β3hF]-OH)	Active	Active	
C#CCN(NC(=O)Cc1ccccc1)C(=O)N1C[C@@H](O)C[C@H]1C(=O)N[C@@H](Cc1cccnc1)C(=O)N[C@H](CC(=O)O)Cc1ccccc1	inactive	inactive	
O=C(O)C[C@H](Cc1ccccc1)NC(=O)[C@H](Cc1cccnc1)NC(=O)[C@@H]1CC[C@@H]2CC[C@H](NC(=O)Cc3ccccc3)C(=O)N21			Time (Mus musculus [4]): ≤ 42 h
O=C(O)C[C@H](Cc1ccccc1)NC(=O)[C@H](Cc1cccnc1)NC(=O)[C@@H]1C[C@@H](O)CN1C(=O)N(Cc1ccccc1)NC(=O)Cc1ccccc1	inactive	inactive	
N[C@H]1C[C@@H](C(=O)N[C@@H](Cc2cccnc2)C(=O)N[C@H](CC(=O)O)Cc2ccccc2)N(C(=O)N(Cc2ccccc2)NC(=O)Cc2ccccc2)C1	Active	Active	
O=C(O)C[C@H](Cc1ccccc1)NC(=O)[C@H](Cc1cccnc1)NC(=O)[C@@H]1CC[C@H]2CC[C@H](NC(=O)Cc3ccccc3)C(=O)N21	inactive		
O=C(O)C[C@H](Cc1ccccc1)NC(=O)[C@H](Cc1cccnc1)NC(=O)[C@@H]1CCCN1C(=O)NNC(=O)Cc1ccccc1 (PhAc-[azaGly]P[3Pal][β3hF]-OH)			Time (Mus musculus [5]): 24 h; Activity (Mus musculus [6]): <20%; inhibition (Mus musculus [7]): Active
C#CCN(NC(=O)Cc1ccccc1)C(=O)N1C[C@@H](F)C[C@H]1C(=O)N[C@@H](Cc1cccnc1)C(=O)N[C@H](CC(=O)O)Cc1ccccc1	inactive	inactive	
O=C(O)C[C@H](Cc1ccccc1)NC(=O)[C@H](Cc1cccnc1)NC(=O)[C@@H]1C[C@H](O)CN1C(=O)NNC(=O)Cc1ccccc1	inactive	inactive	
O=C(O)C[C@H](Cc1ccccc1)NC(=O)[C@H](Cc1cccnc1)NC(=O)[C@@H]1CCCN1C(=O)N(Cc1c[nH]nn1)NC(=O)Cc1ccccc1	inactive	inactive	
O=C(O)C[C@H](Cc1ccccc1)NC(=O)[C@H](Cc1cccnc1)NC(=O)[C@@H]1CCCN1C(=O)N(Cc1cn(-c2ccc(I)cc2)nn1)NC(=O)Cc1ccccc1	inactive	inactive	
COc1ccc(C2=C3CC[C@@H](C(=O)N[C@@H](Cc4cccnc4)C(=O)N[C@H](CC(=O)O)Cc4ccccc4)N3C(=O)[C@@H](NC(=O)Cc3ccccc3)C2)cc1	inactive	inactive	
CN(C)CC#CCN(NC(=O)Cc1ccccc1)C(=O)N1CCC[C@H]1C(=O)N[C@@H](Cc1cccnc1)C(=O)N[C@H](CC(=O)O)Cc1ccccc1	inactive	inactive	
Cc1ccc(CN(NC(=O)Cc2ccccc2)C(=O)N2CCC[C@H]2C(=O)N[C@@H](Cc2cccnc2)C(=O)N[C@H](CC(=O)O)Cc2ccccc2)cc1	inactive	inactive	

SMILES	inhibition [1]	inhibition [2]	further results
O=C(O)C[C@H](Cc1ccccc1)NC(=O)[C@H](Cc1cccnc1)NC(=O)[C@@H]1CCCN1C(=O)N(Cc1ccccc1)NC(=O)Cc1ccccc1	Active		Time (Mus musculus [5]): 24 h; Activity (Mus musculus [6]): <20%; inhibition (Mus musculus [7]): Active
Cc1ccc(-n2cc(CN(NC(=O)Cc3ccccc3)C(=O)N3CCC[C@H]3C(=O)N[C@@H](Cc3cccnc3)C(=O)N[C@H](CC(=O)O)Cc3ccccc3)nn2)cc1	inactive	inactive	
O=C(O)C[C@H](Cc1ccccc1)NC(=O)[C@H](Cc1cccnc1)NC(=O)[C@@H]1C[C@@H](O)[C@H]2CC[C@H](NC(=O)Cc3ccccc3)C(=O)N21	inactive	inactive	
O=C(O)C[C@H](Cc1ccccc1)NC(=O)[C@H](Cc1cccnc1)NC(=O)[C@@H]1C[C@H](O)CN1C(=O)N(Cc1ccccc1)NC(=O)Cc1ccccc1	inactive	inactive	
O=C(O)C[C@H](Cc1ccccc1)NC(=O)[C@H](Cc1cccnc1)NC(=O)[C@@H]1C[C@@H](F)CN1C(=O)N(Cc1ccccc1)NC(=O)Cc1ccccc1	inactive	inactive	
O=C(O)C[C@H](Cc1ccccc1)NC(=O)[C@H](Cc1cccnc1)NC(=O)[C@@H]1CCCN1C(=O)N(Cc1cn(-c2ccc([N+](=O)[O-])cc2)nn1)NC(=O)Cc1ccccc1	inactive	inactive	solubility [8]: Insoluble
C#CCN(NC(=O)Cc1ccccc1)C(=O)N1C[C@H](F)C[C@H]1C(=O)N[C@@H](Cc1cccnc1)C(=O)N[C@H](CC(=O)O)Cc1ccccc1	inactive	inactive	
O=C(O)C[C@H](Cc1ccccc1)NC(=O)[C@H](Cc1cccnc1)NC(=O)[C@@H]1C[C@@H](O)CN1C(=O)NNC(=O)Cc1ccccc1	inactive	inactive	
Nc1ccc(CC(=O)N[C@H]2CC[C@H]3CC[C@@H](C(=O)N[C@@H](Cc4cccnc4)C(=O)N[C@H](CC(=O)O)Cc4ccccc4)N3C2=O)cc1	inactive	inactive	
O=C(O)C[C@H](Cc1ccccc1)NC(=O)[C@H](Cc1cccnc1)NC(=O)[C@@H]1C[C@H](O)[C@@H]2CC[C@H](NC(=O)Cc3ccccc3)C(=O)N12	inactive	inactive	
O=C(O)C[C@H](Cc1ccccc1)NC(=O)[C@H](Cc1cccnc1)NC(=O)[C@@H]1CCC2=CC[C@H](NC(=O)Cc3ccccc3)C(=O)N21		inactive	
O=C(O)C[C@H](Cc1ccccc1)NC(=O)[C@H](Cc1cccnc1)NC(=O)[C@@H]1CCCN1C(=O)N(Cc1cn(-c2ccc(F)cc2)nn1)NC(=O)Cc1ccccc1	inactive	inactive	
C#CCN(NC(=O)Cc1ccccc1)C(=O)N1C[C@H](O)C[C@H]1C(=O)N[C@@H](Cc1cccnc1)C(=O)N[C@H](CC(=O)O)Cc1ccccc1	Active	Active	
O=C(O)C[C@H](Cc1ccccc1)NC(=O)[C@H](Cc1cccnc1)NC(=O)[C@@H]1C[C@@H](F)CN1C(=O)NNC(=O)Cc1ccccc1 (PhAc-[azaGly][Pro(trans-4-F)][3Pal][β3hF]-OH)	inactive	inactive	
[N-]=[N+]=Nc1ccc(CC(=O)N[C@H]2CC[C@H]3CC[C@@H](C(=O)N[C@@H](Cc4cccnc4)C(=O)N[C@H](CC(=O)O)Cc4ccccc4)N3C2=O)cc1	inactive	inactive	
O=C(O)C[C@H](Cc1ccccc1)NC(=O)[C@H](Cc1cccnc1)NC(=O)[C@@H]1C[C@H](F)CN1C(=O)N(Cc1ccccc1)NC(=O)Cc1ccccc1	inactive	inactive	
N#Cc1ccc(C2=C3CC[C@@H](C(=O)N[C@@H](Cc4cccnc4)C(=O)N[C@H](CC(=O)O)Cc4ccccc4)N3C(=O)[C@@H](NC(=O)Cc3ccccc3)C2)cc1	inactive	inactive	
O=C(O)C[C@H](Cc1ccccc1)NC(=O)[C@H](Cc1cccnc1)NC(=O)[C@@H]1CCCN1C(=O)N(Cc1c(F)c(F)c(F)c(F)c1F)NC(=O)Cc1ccccc1	inactive	inactive	solubility [8]: Insoluble
O=C(O)C[C@H](Cc1ccccc1)NC(=O)[C@H](Cc1cccnc1)NC(=O)[C@@H]1CCCN1C(=O)N(CC#CCN1CCCCC1)NC(=O)Cc1ccccc1	inactive	inactive	
